# Assay outcomes (PubChem BioAssay)
# An excerpt weighted towards active compounds, which were near 1.9% of everything screened.
# TbMetRS inhib = T. brucei MetRS inhibitors, primary screen, biochemical, luminescence; methionyl-tRNA synthetase (Trypanosoma brucei brucei); purified T. brucei MetRS, ATP depletion, Kinase-Glo luminescence; inhibition, % at 11.9 µM; 360,000 tested, 0.4% active; AID 624268, 2012;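 active means inhibition above a per-plate cutoff of the control wells' mean inhibition plus 3 SD, cut at about 5.5% in these data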
#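 Test system – parasite MetRS enzyme · Reagent – substrates ATP, L-methionine and bulk Escherichia coli tRNA · Doses – 11.9 µM compound single dose, 0.9% DMSO · Times – 15 min enzyme-compound preincubation, 2 h reaction, 10 min detection, 25 °C · Signal – Kinase-Glo luminescence, ATP depletion format · Controls – DMSO-only wells as low control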
# PLC-beta3 inh = human PLC-beta3 inhibitors, primary screen, biochemical, fluorescence. 1-phosphatidylinositol 4,5-bisphosphate phosphodiesterase beta-3 (Homo sapiens), Q01970. Purified PLC-beta3, fluorogenic substrate. inhibition, % at 12.2 µM. 370,000 tested, 0.18% active; in the data active means inhibition above about 11%
# sPLA2-III inh = human group III sPLA2 inhibitors, primary screen, biochemical, QFRET, BODIPY PC-A2 liposome substrate. inhibition, % at 12.2 µM. Group 3 secretory phospholipase A2 (Homo sapiens), Q9NZ20. QFRET BODIPY PC-A2 liposome hydrolysis, fluorescence. 370,000 tested, 0.56% active;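 active means inhibition above mean plus 3 SD of compounds lying within the high and low control bounds, cut at about 19% in these data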
# PLC-gamma1 inh = PLC-gamma1 enzyme inhibitors, primary screen, biochemical, fluorescence, purified enzyme; 1-phosphatidylinositol 4,5-bisphosphate phosphodiesterase gamma-1 (Homo sapiens), P19174; fluorogenic substrate; inhibition, % at 12.2 µM; 370,000 tested, 0.84% active
# PLCg1 ctr = PLC-gamma1 enzyme inhibitors, counter-screen for PLC-beta3 inhibitor project, biochemical, fluorescence; shares compounds with PLC-gamma1 inh; purified PLC-gamma1, fluorogenic substrate; inhibition, % at 12.3 µM; 3,300 tested, 3.1% active
# PLCb3 confirm = PLC-beta3 inhibitor confirmation, biochemical, fluorescence, purified enzyme; shares compounds with PLC-gamma1 inh; fluorogenic substrate fluorescence; inhibition, % at 12.3 µM; 3,300 tested, 1% active; in the data active means inhibition above about 11%
# A number is an active result; . = inactive; / = no result given. Unless noted, no stated cut-off is given here; in the data, active means inhibition above about 9.5%; inactive means the rest.
SMILES,TbMetRS inhib,PLC-beta3 inh,sPLA2-III inh,PLC-gamma1 inh,PLCg1 ctr,PLCb3 confirm
Cc1ccc(C(C)C)c(OCC(O)CN2CC(C)OC(C)C2)c1 (stereo not given),.,.,.,15,.,.
Cc1cccc[n+]1CC(=O)Nc1ccc([N+](=O)[O-])cc1Cl,.,.,.,14,.,.
CCCCOC(=O)n1c(=O)oc2cc(S(=O)(=O)N3CCCCC3)ccc21,.,.,.,11,.,.
C[C@H]1[C@@H](OC(=O)NCCc2ccccc2)CC[C@@]23CCCN2C(=O)CCC[C@@H]13,/,.,.,.,/,/
O=C(O)/C=C\C(=O)Nc1ccc(Oc2ccccc2)cc1,.,.,.,.,/,/
S=C(NCc1ccco1)Nc1cc(-c2ccccc2)[nH]n1,.,.,.,9.6,.,.
O=S1(=O)c2c(NCc3ccco3)cccc2Oc2ccccc2CN1Cc1cn(Cc2ccc(F)cc2)nn1,/,.,.,.,/,/
O=C(CN1CCCCCC1)N/N=C/c1cccs1,.,.,.,15.8,.,.
CC(C)C(=O)N1CC[C@H]2[C@H](CCCN2Cc2cc(F)cc(F)c2)C1,/,.,.,.,/,/
OCCN1CCN(CC(O)COc2ccc(C34CC5CC(CC(C5)C3)C4)cc2)CC1 (stereo not given),.,.,.,.,/,/
CC1(C)CC(NC(=O)c2ccncc2)CC(C)(C)N1O,.,.,.,11.1,.,.
COc1ccccc1CNC(=O)CN(Cc1ccc(Cl)cc1)S(C)(=O)=O,.,11,.,.,.,.
COc1cccc(NC(=O)CN(c2ccc(C)cc2)S(=O)(=O)c2c(C)nn(C)c2C)c1,.,11.9,.,.,.,.
COC(=O)COc1ccc(S(=O)(=O)NCc2ccco2)cc1Cl,.,.,.,11.0,.,.
CS(=O)(=O)c1cccc(OCCCN2CCC(C(O)(c3ccccc3)c3ccccc3)CC2)c1,/,.,.,.,/,/
CC(C)(C)c1ccc(-c2nnc(SCc3cccc4ccccc34)n2Cc2ccco2)cc1,/,.,.,.,/,/
O=C(CSc1nnc(-c2cccnc2)n1C1CCCCC1)N1CCCC1,/,.,.,.,/,/
O=[N+]([O-])c1ccc(NCCCN2CCC(C(O)(c3ccccc3)c3ccccc3)CC2)cc1,/,.,.,13,.,.
Cc1cccc(OCCCn2c(CO)nc3ccccc32)c1,.,.,.,12,.,.
CC(Oc1ccc([N+](=O)[O-])cc1)C(=O)NCC1CCCO1 (stereo not given),.,.,.,11,.,.
O=C(Nc1ccc(F)cc1)OCc1cn(Cc2cccc(C(F)(F)F)c2)nn1,/,.,.,.,/,/
COc1ccc(S(=O)(=O)N(C)C[C@H]2Oc3c(NC(=O)Nc4ccccc4)cccc3C(=O)N([C@H](C)CO)C[C@@H]2C)cc1,.,.,.,.,/,/
CCn1c(-c2cc(Cl)ccc2OC)n[nH]c1=S,.,.,.,.,/,/
CC(C)C(NC(=O)[C@H](Cc1ccccc1)NC(=O)OCc1ccccc1)P(=O)(O)OC(Cc1ccccc1)C(=O)O (stereo not given in full),/,.,.,.,/,/
CN(Cc1ccccc1)C(=O)c1ccc(NC(=O)Cc2ccc(NC(=O)C3CCN(C(=O)C4CCCC4)CC3)cc2)cc1,.,.,.,10.0,.,.
SMILES,TbMetRS inhib,PLC-beta3 inh,sPLA2-III inh,PLC-gamma1 inh,PLCg1 ctr,PLCb3 confirm
COc1cc(S(=O)(=O)N2CCN(c3ccccc3)CC2)ccc1Cl,.,.,.,10,.,.
CC(=O)N1CCC(C(=O)Nc2ccc(S(=O)(=O)N3CCC(C)CC3)cc2)CC1,.,.,.,9.6,.,.
O=C(OCc1cn(Cc2ccccc2)nn1)N1CCCC1,/,.,.,.,/,/
COc1ccc(CNC(=O)C2(CC3CC(c4ccccc4)=NO3)CCN(C(=O)C3CCCC3)CC2)cc1 (stereo not given),.,.,.,.,/,/
CCOC(=O)C1=C(C)N(CCCC(=O)O)C(=O)NC1c1ccccc1OS(=O)(=O)c1ccc([N+](=O)[O-])cc1 (stereo not given),.,.,.,12.4,.,.
CCC(=O)NC(c1ccco1)c1cc(Cl)c2cccnc2c1O (stereo not given),.,.,.,.,/,/
O=C(NCc1ccc(F)cc1)C1CCCN(c2nc3ccccc3o2)C1 (stereo not given),/,.,.,.,/,/
c1ccc2c(C3OCC4(CCCC4)CO3)cccc2c1,.,.,.,9.6,.,.
COC(=O)[C@H](C(C)C)N1CCc2nnn(Cc3ccccc3)c2-c2cc(F)ccc2S1(=O)=O,/,.,.,.,/,/
Cc1ccc(C(=O)NC(=S)NNC(=O)CCN2CCOCC2)cc1,.,.,.,9.6,.,.
O=C(CN1c2ccccc2Sc2ccccc21)NNC(=S)Nc1ccc(Cl)cc1Cl,.,.,.,.,/,/
OC(COC1CCCCC1)CN1CCN(c2ccccc2)CC1 (stereo not given),.,.,.,12.9,.,.
Cc1[nH]nc2c1C(c1cccc(C(F)(F)F)c1)N(Cc1ccccc1)C2=O (stereo not given),/,.,.,.,/,/
Cn1c(SC/C=C/c2ccccc2)nnc1-c1cccnc1,/,.,.,12,.,.
COc1ccc(OC)c(-c2csc(NC(=O)COC(=O)C3(C)CC3(Cl)Cl)n2)c1 (stereo not given),.,.,.,15.8,.,.
COC(=O)c1cc2c(c3c4cc(OC)ccc4n(S(=O)(=O)c4ccc(C)cc4)c13)C(=O)N(C)C2,/,.,.,.,/,/
CCNC(=S)NCCN1CCOCC1,.,12.1,.,.,.,.
O=c1[nH]nc(-c2ccc(NCCCO)c([N+](=O)[O-])c2)c2ccccc12,.,.,.,13.2,.,.
CC(C)(C)OC(=O)NCCCC[C@H](NC(=O)c1[nH]cnc1C(=O)N[C@@H](Cc1ccccc1)C(=O)OCc1ccccc1)C(=O)OC(C)(C)C,.,.,.,10.0,.,.
COc1ccc(CN2CCN(c3ncccn3)CC2)c(C)c1C,.,.,.,.,/,/
c1ccc(Cn2ncc3ccccc32)cc1,.,.,.,14.9,.,.
COc1ccc2c(c1)OC(O)(C(F)F)CC2=O (stereo not given),.,.,.,11.9,.,.
CC(C)CC(O)(CC(C)C)c1cn(C(=O)N(c2ccccc2)c2ccccc2)nn1,/,.,.,.,/,/
